Records with an inconclusive call do not appear.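 Rule for the calls, unless noted: active = inhibition over a set limit, the all-compound mean plus 3 SD, in both replicate runs; inconclusive = over that limit in just one replicate run; inactive = at or under that limit in both runs.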
Assays:
[1] = S. cerevisiae growth inhibition in permissive medium (OD615), pilot counter-assay for S. cerevisiae lifespan shortening project, permissive growth control (AID 705;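 active = growth inhibition above 25% in both replicates, a cutoff set 3 SD above the mean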); conditions: OD615, 24 h, at 10 µM, stronger effect = higher value
How it was run: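 System: S. cerevisiae with engineered DeaD lifespan system / Measured by: absorbance (optical density) at 615 nm / Read-out: reduction in yeast growth (OD615) / Times: 4 h cell pre-growth, 24 h exposure at 30 °C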

[2] = S. cerevisiae growth inhibition in restrictive medium, OD615, pilot screen, restrictive growth control, yeast lifespan reduction project (AID 706;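 active = growth inhibition above a set limit, 3 SD over mean compound inhibition, in both replicates, cut at about 43% in these data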;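 note: modified DeaD lifespan yeast strain shifted to restrictive glucose medium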); conditions: OD615, 48 h, at 10 µM, stronger effect = higher value
How it was run: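 System: Engineered S. cerevisiae DeaD strain | Buffer or medium: Glucose-based CSMM-D restrictive medium | Schedule: 4 h pre-incubation, 48 h exposure at 30 °C | Technique: Optical density at 615 nm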

[3] = doxorubicin toxicity protection in MRP-1 cells – H69AR cells, CellTiter-Glo, duplicate, MRP-1 activator project, pilot screen (AID 807;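 active = viability increase at or above a cutoff of the median across tested compounds plus 3 SD, cut at about 8.5% in these data, passing the limit was not always enough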;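 note: compound pretreatment 18-22 h then 72 h combined with doxorubicin; 0% = doxorubicin alone and 100% = vehicle without doxorubicin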); conditions: H69AR viability with doxorubicin, CellTiter-Glo luminescence; at 10 µM; stronger effect = higher value
[4] = viability of HCT116 without oncogenic beta-catenin – human colon tumor cells, pilot screen (AID 823;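 active = cell viability at or below a set limit in both duplicate runs, the limit being the all-compound median minus 4 SD, cut at about 23% in these data, passing the limit was not always enough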;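 note: 0% = wells killed by 20 µM Hyamine and 100% = untreated DMSO cell wells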); conditions: HCT116 beta-catenin knockout viability, CellTiter-Glo, 60 h; at 10 µM; stronger effect = lower value
[5] = viability of PTEN-null HCT116 cells – cell-based, HCT116 clonal line, CellTiter-Glo, pilot screen (AID 824;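 active = viability at or below 27.92% in each of two runs, the all-compound median minus 4 SD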;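 note: 0% = 20 µM Hyamine control and 100% = vehicle cell control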); conditions: HCT116 PTEN-deleted viability, 60 h, at 10 µM, stronger effect = lower value
[6] = RAM pathway blockade in budding yeast – dse1pr::URA3 reporter, 5-FOA selection, pilot screen (AID 869);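 note: 0% = DMSO wells with no growth and 100% = 10 µM 1-NA-PP1 with full growth; RAM network block rescues cells from 5-FOA so hits raise OD615 growth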; conditions: S. cerevisiae dse1pr::URA3 5-FOA growth, OD615, 2 d; at 10 µM; stronger effect = higher value; strain carries analog-sensitive mutant Cbk1 kinase
[7] = RAM signaling pathway blockade in yeast – S. cerevisiae, Pdr1DBD-CYC8 efflux-inhibited sensitized strain, primary screen (AID 1298;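 active = RAM network inhibition above 8.4% in each of two replicates, 3 SD over the compound average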;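 note: 0% = DMSO untreated cells without growth and 100% = 10 µM 1-NA-PP1 full growth; higher means more yeast growth rescued from 5-FOA killing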); conditions: S. cerevisiae cbk1-as DSE1-URA3 strain, 5-FOA growth OD615, 2 d; at 50 µM; stronger effect = higher value

COc1ccc(-n2nnc3c(=O)n(CC(=O)N4CCC(C)CC4)cnc32)cc1
inactive: growth inhibition [1] 8.16% | growth inhibition [2] 3.46% | viability increase [3] -0.52% | viability [4] 95.8% | viability [5] 92.3% | inhibition [6] 1.77% | RAM network inhibition [7] 2.64%

Nc1c(C(=O)Nc2ccc(Cl)cc2)oc2ccccc12
inactive: growth inhibition [1] -21% | growth inhibition [2] -20.9% | viability increase [3] -4.54% | viability [4] 75.3% | viability [5] 72.9% | inhibition [6] 2.38% | RAM network inhibition [7] 2.51%

COC(=O)c1cc(COc2ccc3c4c(c(=O)oc3c2)CCCC4)c(C)o1
inactive: growth inhibition [1] 2.28% | growth inhibition [2] 5.14% | viability increase [3] -0.68% | viability [4] 103% | viability [5] 100% | inhibition [6] 0.985% | RAM network inhibition [7] 3.78%

CCOC(=O)N1CCN(C(=O)c2cc3c(=O)n(C)c4ccccc4c3n2C)CC1
inactive: growth inhibition [1] -9.54% | growth inhibition [2] 1.15% | viability increase [3] -2.85% | viability [4] 94.6% | viability [5] 89.9% | inhibition [6] 1.31% | RAM network inhibition [7] 0.42%

Cc1nc2ccccc2c2oc(C(=O)N3CCc4ccccc4C3)cc12
inactive: growth inhibition [1] -17.8% | growth inhibition [2] -23.5% | viability increase [3] -3.07% | viability [4] 73.1% | viability [5] 72.5% | inhibition [6] 1.98% | RAM network inhibition [7] 3.91%

CC(O)CSc1nc2c(c(=O)n(C)c(=O)n2C)n1CCCc1ccccc1 (stereo unspecified)
inactive: growth inhibition [1] -7.62% | growth inhibition [2] -5.55% | viability increase [3] 0.66% | viability [4] 101% | viability [5] 96% | inhibition [6] 1.14% | RAM network inhibition [7] 5.17%

CC(Sc1nnc(Cn2c(=O)sc3ccccc32)n1C)c1ccccc1 (stereo unspecified)
inactive: growth inhibition [1] -3.63% | growth inhibition [2] 15.1% | viability increase [3] 0.33% | viability [4] 92.8% | viability [5] 96.3% | inhibition [6] 1.69% | RAM network inhibition [7] 11.7%

CCSc1nnc2c(n1)OC1(CCCC1)Nc1ccccc1-2
inactive: growth inhibition [1] -13.8% | growth inhibition [2] -3.69% | viability increase [3] -0.51% | viability [4] 97.3% | viability [5] 93.5% | inhibition [6] 1.45% | RAM network inhibition [7] 5.92%

Cc1nc2nc[nH]c2cc1Br
inactive: growth inhibition [1] 5.74% | growth inhibition [2] 6.22% | viability increase [3] -2.75% | viability [4] 97.8% | viability [5] 100% | inhibition [6] 0.705% | RAM network inhibition [7] -0.41%

CCCCN(C)C(=O)C(Cc1ccccc1)NS(=O)(=O)c1ccc2c(c1)CCC(=O)N2 (stereo unspecified)
inactive: growth inhibition [1] -18.6% | growth inhibition [2] -11.7% | viability increase [3] -2.47% | viability [4] 89.5% | viability [5] 90.2% | inhibition [6] 1.44% | RAM network inhibition [7] 6.27%

COc1ccccc1N1CCN(c2nc(N)c(C#N)c(CC#N)c2C#N)CC1
inactive: growth inhibition [1] -1.4% | growth inhibition [2] -0.44% | viability increase [3] 2.45% | viability [4] 96.7% | viability [5] 86.3% | inhibition [6] 1.54% | RAM network inhibition [7] 3.57%

CC(C)c1nnc(NC(=O)c2cccs2)s1
inactive: growth inhibition [1] -15% | growth inhibition [2] -8.46% | viability increase [3] 0.84% | viability [4] 95.5% | viability [5] 86.4% | inhibition [6] 1.23% | RAM network inhibition [7] 6.85%

O=C(CSc1nc2c(cnn2-c2ccc(F)cc2)c(=O)[nH]1)N1CCCCC1
inactive: growth inhibition [1] -8.1% | growth inhibition [2] 7.12% | viability increase [3] -3.71% | viability [4] 91.7% | viability [5] 84.7% | inhibition [6] 2.99% | RAM network inhibition [7] 1.77%

CC(=O)Oc1ccc(C(=O)Nc2nnc(C)s2)cc1
inactive: growth inhibition [1] -10.4% | growth inhibition [2] -4.59% | viability increase [3] -2.2% | viability [4] 100% | viability [5] 104% | inhibition [6] 2.9% | RAM network inhibition [7] -0.78%

COc1ccc(OCc2nnc(SCC(=O)O)n2N)cc1
inactive: growth inhibition [1] -6.54% | growth inhibition [2] 5.32% | viability increase [3] 1.25% | viability [4] 106% | viability [5] 94.8% | inhibition [6] 0.66% | RAM network inhibition [7] -2.27%

Cc1ccc(C(=O)Nc2ccccc2NC(=O)c2ccc(C)o2)o1
inactive: growth inhibition [1] -1.73% | growth inhibition [2] 8.06% | viability increase [3] -3.39% | viability [4] 93.2% | viability [5] 91.6% | inhibition [6] 1.41% | RAM network inhibition [7] 3.58%

Fc1ccc(-c2nnc(-c3ccc(Cl)cc3Cl)o2)cc1
inactive: growth inhibition [1] -6.69% | growth inhibition [2] -11.2% | viability increase [3] -5.12% | viability [4] 70.6% | viability [5] 64.2% | inhibition [6] 3.06% | RAM network inhibition [7] 3.99%

CC1(C)CC(=O)C2(CC3=C(CC(C)(C)CC3=O)O2)C(=O)C1
inactive: growth inhibition [1] -4.3% | growth inhibition [2] 0.72% | viability increase [3] 0.2% | viability [4] 94.7% | viability [5] 97.1% | inhibition [6] 1.96% | RAM network inhibition [7] 1.77%

— PubChem BioAssay
